Measurements reported in ChEMBL document CHEMBL1147152, “Radiolabeled phenethylguanidines: novel imaging agents for cardiac sympathetic neurons and adrenergic tumors” (J Med Chem, 2007).

Key:
Muscle tissue = test: Biodistribution in muscle of Sprague-Dawley rat at 50 to 350 uCi, iv; format: ADME, organism-based; conditions: in vivo
Adrenal medulla = test: Biodistribution in adrenal medulla of Sprague-Dawley rat at 50 to 350 uCi, iv; format: ADME, organism-based; conditions: in vivo
Blood = test: Biodistribution in blood of Sprague-Dawley rat at 50 to 350 uCi, iv; format: ADME, organism-based; conditions: in vivo
Liver = test: Biodistribution in liver of Sprague-Dawley rat at 50 to 350 uCi, iv; format: ADME, organism-based; conditions: in vivo
[1] = Ratio of drug level in heart to blood in macaque rhesus monkey at 4.8 mCi, iv; format: ADME, organism-based, Macaca mulatta
Rhesus monkey [2] = test: Ratio of drug level in heart to liver in macaque rhesus monkey at 4.8 mCi, iv; format: ADME, organism-based, Macaca mulatta; conditions: in vivo
Lung = test: Biodistribution in lung of Sprague-Dawley rat at 50 to 350 uCi, iv; format: ADME, organism-based; conditions: in vivo
[3] = Drug clearance rate in isolated Sprague-Dawley rat heart; format: ADME, tissue-based
How it was run: (§1)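 Isolated working rat heart perfused with Krebs-Henseleit bicarbonate buffer plus 5 mM glucose, gassed 95% O₂/5% CO₂, with 54 μM corticosterone to block uptake-2. After 30 min stabilization, 10 min constant infusion of ¹¹C tracer (2.0-12.0 μCi/mL perfusate), then 120 min washout. Whole-heart activity read by coincidence CsF detectors and converted to apparent distribution volume. K_up (mL/min/g wet) taken as the linear slope of the 1-4 min infusion data. Clearance half-time (hr) from multi-exponential fit of the washout phase.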

Heart = test: Neuronal drug uptake rate in isolated Sprague-Dawley rat heart; format: ADME, tissue-based; how it was run: as §1
[4] = Biodistribution in left ventricle of Sprague-Dawley rat at 50 to 350 uCi, iv; format: ADME, organism-based, Heart left ventricle; conditions: in vivo
Spleen = test: Biodistribution in spleen of Sprague-Dawley rat at 50 to 350 uCi, iv; format: ADME, organism-based; conditions: in vivo
PC-12 [5] = test: Drug uptake in tumor of rat PC12 cells xenografted BALB/c nu/nu mouse at 0.34 mCi within 10 mins; conditions: in vivo
PC-12 [6] = test: Drug uptake in heart of rat PC12 cells xenografted BALB/c nu/nu mouse at 0.34 mCi at 60 mins; conditions: in vivo, 1 h
Rhesus monkey [7] = test: Ratio of drug level in heart to liver in macaque rhesus monkey at 4.9 mCi, iv; format: ADME, organism-based, Macaca mulatta; conditions: in vivo
[8] = Ratio of drug level in heart to blood in macaque rhesus monkey at 5.4 mCi, iv; format: ADME, organism-based, Macaca mulatta
How it was run: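 Rhesus monkey PET: 5.4 mCi of the [¹¹C] tracer, given as an intravenous bolus via catheter to a 5.3 kg animal. Images were reconstructed by OSEM/3D-MAP, and tissue ratios were taken from the dynamic myocardial kinetics.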

Drug uptake (Muscle tissue) | Drug uptake (Adrenal medulla) | Drug uptake (Blood) | Drug uptake (Liver) | Kp [1] | Ratio (Rhesus monkey [2]) | Drug uptake (Lung) | half-life [3] | Kup (Heart) | Drug uptake [4] | Drug uptake (Spleen) | Drug uptake (PC-12 [5]) | Drug uptake (PC-12 [6]) | Ratio (Rhesus monkey [7]) | Compound | Kp [8]
0.07 % ID/g | 0.88 % ID/g | 0.07 % ID/g | 0.89 % ID/g | 4.7 | 4.4 | 0.74 % ID/g | > 102 h | 1.96 mL/min/g | 2.28 % ID/g | 0.63 % ID/g |  |  |  | N=[11C](N)NCCc1cccc(O)c1 | 
0.1 % ID/g | 0.53 % ID/g | 0.09 % ID/g | 3.91 % ID/g |  |  | 0.86 % ID/g | 22 h | 0.42 mL/min/g | 1.91 % ID/g | 0.88 % ID/g |  |  |  | N=[11C](N)NC[C@H](O)c1ccccc1 | 
0.14 % ID/g | 1.17 % ID/g | 0.16 % ID/g | 0.84 % ID/g |  |  | 0.68 % ID/g | > 45 h | 1.64 mL/min/g | 3.3 % ID/g | 0.97 % ID/g | 29 % ID/g | 17 % ID/g |  | N=[11C](N)NCCc1ccc(O)cc1 | 
 |  |  |  |  |  |  | 1.9 h | 0.56 mL/min/g |  |  |  |  |  | N=[11C](N)NCCc1ccc(I)cc1 | 
0.07 % ID/g | 0.56 % ID/g | 0.08 % ID/g | 1.22 % ID/g |  |  | 0.56 % ID/g | > 73 h | 0.72 mL/min/g | 1.77 % ID/g | 0.52 % ID/g |  |  |  | N=[11C](N)NCCc1ccc(F)c(O)c1 | 
0.07 % ID/g | 0.36 % ID/g | 0.14 % ID/g | 2.71 % ID/g |  |  | 0.75 % ID/g | > 152 h | 0.3 mL/min/g | 1.17 % ID/g | 0.63 % ID/g |  |  | 0.6 | N=[11C](N)NCC(O)c1cccc(O)c1 (centres undefined) | 
 |  |  |  |  |  |  | 4.4 h | 0.63 mL/min/g |  |  |  |  |  | N=[11C](N)NCCc1ccc(F)cc1 | 
 |  |  |  |  |  |  | 2.3 h | 0.73 mL/min/g |  |  |  |  |  | COc1ccc(CCN[11C](=N)N)cc1 | 
 |  |  |  |  |  |  | 3.3 h | 1.56 mL/min/g |  |  |  |  |  | N=[11C](N)NCCc1ccccc1 [[11C]PHENETHYLGUANIDINE] | 
0.06 % ID/g | 0.46 % ID/g | 0.07 % ID/g | 0.92 % ID/g |  |  | 0.34 % ID/g | > 20 h | 0.49 mL/min/g | 1.01 % ID/g | 0.43 % ID/g |  |  |  | N=[11C](N)NCCc1cc(O)ccc1F | 
 |  |  |  |  |  |  | 2.4 h | 1.1 mL/min/g |  |  |  |  |  | N=[11C](N)NCCc1cccc(I)c1 | 
0.22 % ID/g | 0.61 % ID/g | 0.13 % ID/g | 1.95 % ID/g |  |  | 0.39 % ID/g |  |  | 2.14 % ID/g | 0.64 % ID/g |  |  |  | [11CH3]NC[C@H](O)c1ccc(O)c(O)c1 [[11C]EPINEPHRINE] | 
 |  |  |  |  |  |  | 1.9 h | 0.24 mL/min/g |  |  |  |  |  | N=[11C](N)NCCc1cccc(F)c1 | 
 |  |  |  |  |  |  | 2.3 h | 1.76 mL/min/g |  |  |  |  |  | N=[11C](N)NCCc1ccccc1F | 

Compound | Drug uptake (Muscle tissue) | Drug uptake (Adrenal medulla) | Drug uptake (Blood) | Drug uptake (Liver) | Kp [1] | Ratio (Rhesus monkey [2]) | Drug uptake (Lung) | half-life [3] | Kup (Heart) | Drug uptake [4] | Drug uptake (Spleen) | Drug uptake (PC-12 [5]) | Drug uptake (PC-12 [6]) | Ratio (Rhesus monkey [7]) | Kp [8]
C[C@H](N[11CH3])[C@H](O)c1cccc(O)c1 | 0.17 % ID/g |  | 0.08 % ID/g |  |  |  | 0.4 % ID/g |  |  |  |  |  |  |  | 4.5
